An excerpt weighted towards active compounds, which were near 2.8% of everything screened.
Measles CPE: protection of cells from measles virus; Measles virus-infected cells, CPE protection, absorbance; protection (pct of control), % at 4 µM; 140,000 tested, 1.5% active; AID 841; in the data active = protection mostly above about 24%, no sharp cut-off; inactive = mostly below about 26%
NPY2 pot ag: human NPY-Y2 potentiation or agonism, primary screen. P49146. cells expressing NPY-Y2, potentiator/agonist read-out. activation, % at 3.6 µM. 220,000 tested, 0.45% active. AID 1359; in the data active = activation above about 27%;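 also: cells stimulated with NPY near EC25 plus isoproterenol at EC100; 0% = vehicle plus submaximal agonist and 100% = vehicle plus saturating agonist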
Rad51 HR inh: Rad51 (human) homologous recombination inhibition; Q06609; inhibition, % at 10 µM; AID 1385; 200,000 tested, 0.085% active; hRad51 DNA strand exchange, fluorescence dequenching;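 active = inhibition above 40% at the single screening dose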;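 also: 0% = DMSO control wells and 100% = blanks with heterologous ssDNA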
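Material: human Rad51–ssDNA filaments; Probe or stimulus: labelled 47-mer dsDNA for strand exchange; Doses: single 10 µM dose; Incubation: 37 °C 15-min filament assembly, 30-min compound preincubation, 15-min exchange; Technique: FRET fluorescence dequenching, excitation 485 nm, emission 520 nm; Measure: Fluorescence-based percent inhibition, control- and blank-normalised; Benchmarks: plate control and blank wells.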
NPY-Y2 antag: blocks the human neuropeptide Y Y2 receptor; NPY-Y2 expressing cells, antagonist mode; inhibition, % at 2.7 µM; 140,000 tested, 0.99% active; in the data active = inhibition above about 17%;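 also: 0% = vehicle with agonist challenge and 100% = reference antagonist with challenge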
NPY1 pot ag: potentiates or activates human NPY-Y1 receptor. NPY-Y1 expressing cells, potentiator/agonist activation. activation, % at 3.6 µM. 220,000 tested, 0.37% active. AID 1304; in the data active = activation above about 33%, passing the limit was not always enough;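 also: cells stimulated with NPY at EC10 then isoproterenol at EC100; 0% = low agonist plus stimulus and 100% = saturating agonist plus stimulus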
Target sequence (P25929 whole entry, looked up): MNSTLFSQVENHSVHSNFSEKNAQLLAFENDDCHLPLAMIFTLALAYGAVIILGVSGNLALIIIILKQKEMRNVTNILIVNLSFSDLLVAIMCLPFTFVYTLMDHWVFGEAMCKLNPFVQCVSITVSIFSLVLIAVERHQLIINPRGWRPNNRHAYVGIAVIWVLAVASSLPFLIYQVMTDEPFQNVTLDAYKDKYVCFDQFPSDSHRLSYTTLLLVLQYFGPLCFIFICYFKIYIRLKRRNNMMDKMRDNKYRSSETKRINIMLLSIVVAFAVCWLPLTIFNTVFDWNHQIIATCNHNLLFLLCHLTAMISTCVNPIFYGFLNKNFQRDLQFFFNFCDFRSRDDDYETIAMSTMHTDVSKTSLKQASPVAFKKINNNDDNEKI
NPY-Y1 antag: NPY-Y1 (human) receptor antagonism | P25929 | 200,000 tested, 1% active | HEK293-CNG Y1 cells, membrane potential fluorescence; NPY at EC95, then isoproterenol | inhibition, % at 3.6 µM | AID 1040;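 active = inhibition above the campaign mean inhibition of all tested compounds plus 3 SD, cut at about 20% in these data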;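 also: 0% = DMSO wells given NPY plus isoproterenol and 100% = isoproterenol alone without NPY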
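material = HEK293 cells with Y1 receptor plus CNG channel | also added = NPY 25 nM then isoproterenol 1 µM plus Ro 20-1724 25 µM | schedule = dye 3 h, compound 60 min room temperature, stimulation 45 min | measured by = membrane potential fluorescence | benchmarks = high control isoproterenol alone, low control NPY with isoproterenol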
Active calls of the source: *; x = no result given.

SMILES	Measles CPE	NPY2 pot ag	Rad51 HR inh	NPY-Y2 antag	NPY1 pot ag	NPY-Y1 antag
CCOC(=O)Nc1ccc(C(=O)Oc2ccccc2)c(O)c1	40*	-20	-3	3	0	-1
CC(C)COC(=O)Nc1nnc(SCCOc2ccccc2)s1	3	-23	-14	14	-49	29*
CCN(CCN(C)C)C(=O)c1ccc2c(c1NCCO)C(=O)c1ccccc1C2=O	x	40*	11	x	47*	-11
Cn1c(N)c(C(=O)COc2ccc(Cl)cc2Cl)c(=O)n(C)c1=O	x	3	21	x	7	5
CC(=O)N1CCc2cc(C(=O)CN3CCC(C)CC3)ccc21	35*	-13	-12	4	7	3
C=CCSc1nc2ccsc2c(=O)n1-c1cccnc1	x	1	-23	x	-5	-1
O=C(Nc1ccc([N+](=O)[O-])cc1)Nc1nc(-c2ccc(Cl)s2)cs1	3	6	-76	-1	8	-9
O=[N+]([O-])c1cc(S(=O)(=O)Nc2ccccc2)ccc1NCc1ccccc1	37*	4	3	1	13	-4
CCC/C=C(\CCC)C(NS(=O)(=O)c1cccc2cccnc12)c1ccc(C(=O)OC)cc1 (centres undefined)	5	6	0	4	-34	-1
O=[N+]([O-])c1ccn(-c2nc(-c3ccccc3)cc(C(F)(F)F)n2)n1	x	-3	-13	x	0	0
CN(C)c1ccc(N/C=C/C(=O)C(C)(C)C)cc1	53*	-4	-1	3	-7	-2
CSc1nnc2c(n1)c(C)nn2-c1ccc(C)cc1	38*	-6	-7	3	-19	10
O=C(NCCNC(=O)c1ccc([N+](=O)[O-])cc1)c1ccncc1	x	-5	-12	x	-6	1
COc1ccc(-c2csc(NC(=O)c3ccoc3C)n2)cc1	x	0	2	x	1	3
OCc1cc(C(O)CNCCCCCCOCCCCc2ccccc2)ccc1O (centres undefined)	x	86*	1	x	78*	-11
CC(C)OC(=O)c1c(N)n(CCCN2CCOCC2)c2nc3ccccc3nc12	8	-4	3	1	-2	3
CCOCCCn1cnc2c(c1=O)c1nc3ccccc3nc1n2-c1ccccc1	43*	-3	-4	0	-10	1
Cc1ccc(S(=O)(=O)NCCc2ccncc2)cc1C	x	4	31	x	-4	6
c1ccc(CCn2c3ccccc3c3nnc(SCc4ccc5nonc5c4)nc32)cc1	24*	-17	x	5	-39	4
Cn1c(=O)c2c(nc(NCCCN3CCOCC3)n2Cc2ccc(Cl)c(Cl)c2)n(C)c1=O	x	-15	x	23*	-41	20*
O=C(c1ccc(Br)s1)N1CCN(C/C=C/c2ccccc2)CC1	3	-2	1	6	5	-1
CC(C)(C)N/C=C(\C#N)S(=O)(=O)c1ccc(Br)cc1	x	7	-3	x	-4	x
O=[N+]([O-])c1ccccc1OCC(O)CNC1CCCC1 (centres undefined)	x	104*	x	x	112*	x
COc1cccc2sc(Nc3nc(-c4cc5ccccc5oc4=O)cs3)nc12	2	-8	9	3	-14	2
COc1ccc(NCc2nnc(SCC(=O)c3ccc(OC)cc3)o2)cc1	38*	-4	-3	0	4	10
SMILES	Measles CPE	NPY2 pot ag	Rad51 HR inh	NPY-Y2 antag	NPY1 pot ag	NPY-Y1 antag
COc1ccccc1CNC(=O)CCC(=O)Nc1nnc(C)s1	51*	-13	6	2	2	-2
Cc1cccc2nc(C(F)(F)F)nc(=O)n12	43*	-3	-3	3	19	0
O=C(COc1ncnc2ccccc12)Nc1cc([N+](=O)[O-])ccc1F	x	-7	-3	x	-10	x
CC1(C)Cc2c(C#N)c(NCCc3ccccc3)nc(-c3ccco3)c2CO1	53*	-4	4	0	-16	1
COc1ccc(C2C(C(=O)O)CC(=O)N2C2CCCCC2)cc1 (centres undefined)	48*	-7	10	2	-2	7
CN(c1ccc(C(=O)NCCSCc2ccc(Cl)cc2)cc1)S(=O)(=O)c1ccccc1	6	10	0	11	-23	8
CN1CCC(OC(c2ccccc2)c2ccccc2)CC1	8	-9	2	2	-15	-1
CCCCN(C)S(=O)(=O)c1ccc(C(=O)Nc2nnc(-c3ccco3)o2)cc1	x	4	6	x	-13	-4
